# Entries after “also recorded” stand apart in the source; their conditions may differ. Like-named read-outs stand apart in the source and are kept apart here.
# How the values were obtained:
# [1] = target: P. falciparum PfSR25− (serpentine receptor 25 knockout strain); assay: Comparative IC50 screening, 3D7 versus serpentine receptor 25 knockout strain; format: cell-based, Plasmodium falciparum; settings: 72 h, 0.0019–2 µM, Student's t test
# How it was run: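 Asynchronous 3D7 and PfSR25− cultures (37 °C, 90% N2/5% O2/5% CO2) at 0.3% parasitaemia and 2% haematocrit were exposed for 72 h to eleven final concentrations. Controls were 0.13% DMSO and chloroquine 0.2441–250 nM. Cells were stained with SYBR Green-I (1:10,000) plus MitoTracker Deep Red (50 nM) for 20 min at 37 °C and read by flow cytometry. Survival was taken relative to DMSO, in triplicate over three experiments. IC50 ± SEM came from dose–response curves.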
# P. falciparum 3D7 [2] = format: cell-based, Plasmodium falciparum; settings: 72 h; for IC50: asynchronous culture, 0.0019–2 µM, ± standard error of the mean
# P. falciparum Dd2 = settings: 2 µM; cited from earlier work
# P. falciparum 3D7 [3] = format: cell-based, Plasmodium falciparum; settings: 2.5 nM compound alone, 48 h
# P. falciparum 3D7 [4] = assay: Competition of TCAMS compounds; format: cell-based, Plasmodium falciparum; settings: for effect on the increase in parasitaemia promoted by melatonin: 2.5 nM compound with 100 nM melatonin; for effect on the increase in parasitaemia promoted by melatonin / effect on the increase in parasitaemia promoted by serotonin: 48 h; for effect on the increase in parasitaemia promoted by serotonin: 2.5 nM compound with 250 nM serotonin
# How it was run: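 Asynchronous P. falciparum 3D7 cultures (1% parasitaemia, 2% haematocrit) were given 2.5 nM test compound with or without 250 nM serotonin or 100 nM melatonin. Incubation was 48 h at 37 °C under mixed gas, with a DMSO solvent control. Cells were stained with SYBR Green-I (1:10,000) and MitoTracker Deep Red (50 nM) for 20 min at 37 °C, then parasitaemia was read by flow cytometry. Survival is relative to solvent; triplicate, 3 independent experiments.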
# [5] = tested on: Plasmodium falciparum 3D7; assay: Drug effects on erythrocytic cycle phases in synchronized cultures; format: cell-based
# How it was run: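 Sorbitol-synchronized P. falciparum 3D7 at 1% parasitaemia and 2% haematocrit received test compound (150 nM), chloroquine (150 nM) or 0.1% DMSO at 0, 12 or 24 h post-synchronization. Samples were taken at 12, 24, 36 and 48 h and stained for 30 min in HEPES-buffered Hank's with 1 µM Hoechst and […] thiazole orange. Flow cytometry gated rings, trophozoites and schizonts on DNA/RNA signal. Data are mean ± SD from one triplicate experiment.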
# [6] = Plasmodium falciparum, 3D7, 72 h, read-out: IC50 (nM) 3D7, Table 1
# [7] = read-out: IC50 (nM) 3D7, Table 1
IC50 (P. falciparum 3D7 [2]; [6]),Compound,difference of IC50 between 3D7 and PfSR25− [1],"inhibition of parasite development, strain Dd2 (P. falciparum Dd2)",IC50 (P. falciparum 3D7 [2]; [7]),also measured
120 ± 19.4 nM,"COc1cc2nccc(Nc3ccc(Oc4ccccc4)cc3)c2cc1OC.Cl [TCMDC-131917, Cl.COc1cc2nccc(Nc3ccc(Oc4ccccc4)cc3)c2cc1OC]",none of the compounds tested were significantly different between the two strains,–,–,–
–,"Cn1cnc(CCNC(=O)c2cccc(-c3cccc(-c4nc5cc(C(F)(F)F)ccc5[nH]4)c3)c2)c1 [TCMDC-132496, Cn1cnc(CCNC(= O)c2cccc(c2)-c2cccc(c2)-c2nc3cc(ccc3[nH]2)C(F)(F)F)c1]",–,≤ 50%,1970 ± 116 nM,–
–,"Cc1ccc(NC(=O)Nc2ccc(Cl)c(C(F)(F)F)c2)cc1-c1ccc(C(=O)NCCN2CCOCC2)cc1 [TCMDC-133589, Cc1ccc(NC(= O)Nc2ccc(Cl)c(c2)C(F)(F)F)cc1-c1ccc(cc1)C(= O)NCCN1CCOCC1]",–,≤ 50%,1360 ± 198 nM,–
389 ± 120 nM,"COc1cccc(CCNc2nc(NCc3ccccc3)c3cc(OC)c(OC)cc3n2)c1 [TCMDC-135267, COc1cccc(CCNc2nc(NCc3ccccc3)c3cc(OC)c(OC)cc3n2)c1]",–,–,–,"effect on parasitaemia compared with the control (P. falciparum 3D7 [3]): did not significantly affect parasitaemia compared with the control; effect on the increase in parasitaemia promoted by melatonin (P. falciparum 3D7 [4]): able to inhibit the increase in parasitaemia partially; also recorded: effective in preventing the proliferative effects of melatonin; effect on the increase in parasitaemia promoted by serotonin (P. falciparum 3D7 [4]): able to inhibit the increase in parasitaemia; also recorded: the most effective at inhibiting the proliferative effects of serotonin; classification on the serotonin/melatonin pathway in the parasite (P. falciparum 3D7 [4]; from effects in presence and absence of serotonin or melatonin): potential full antagonists of the pathway; ring phase parasites at the 36 h time point ([5]; 150 nM added 12 h after synchronization, % parasitaemia, n = 3): 0.44 ± 0.14%; parasitaemia at the 36 h time point ([5]; 150 nM added 12 h after synchronization, n = 3): 1.18 ± 0.42%; parasites developed into schizonts at the 24 h time point ([5]; added at 0 h, control 18%): less than 0.5%; effect on erythrocytic cycle progression ([5]; synchronized cultures, added at 0, 12 or 24 h): prevents the progression from trophozoite to mature schizonts, but does not affect the ability of mature schizonts to egress and invade RBCs"
–,"O=C(/C=C/c1ccc(Cl)c(Cl)c1)NC1CCC(CN2CCC(c3c[nH]c4ccc(O)cc34)CC2)CC1 (stereo not drawn) [TCMDC-139494, Oc1ccc2[nH]cc(C3CCN(CC4CCC(CC4)NC(= O)\C = C\c4ccc(Cl)c(Cl)c4)CC3)c2c1]",none of the compounds tested were significantly different between the two strains,–,122 ± 21.1 nM,–
–,"Cc1[nH]c2c(C)cccc2c1C1CCN(CCC2CCN(C(=O)/C=C/c3ccc(Cl)c(Cl)c3)CC2)CC1 [TCMDC-139803, Cc1[nH]c2c(C)cccc2c1C1CCN(CCC2CCN(CC2)C(= O)\C = C\c2ccc(Cl)c(Cl)c2)CC1]",none of the compounds tested were significantly different between the two strains,–,91.9 ± 18.1 nM,effect on parasitaemia compared with the control (P. falciparum 3D7 [3]): induced a significant increase in parasitaemia; effect on the increase in parasitaemia promoted by melatonin (P. falciparum 3D7 [4]): able to inhibit the increase in parasitaemia partially; effect on the increase in parasitaemia promoted by serotonin (P. falciparum 3D7 [4]): partially inhibited the increase in parasitaemia promoted by serotonin
–,"O=C(/C=C/c1c(Cl)cccc1Cl)NC1CCC(CN2CCC(c3c[nH]c4ccccc34)CC2)CC1 (stereo not drawn) [TCMDC-139856, Clc1cccc(Cl)c1\C = C\C(= O)NC1CCC(CN2CCC(CC2)c2c[nH]c3ccccc23)CC1]",–,≤ 50%,274 ± 31.9 nM,–
–,"CC[C@H](NC(=O)c1c(CN2CCC(N3CCCCC3)CC2)c(-c2ccccc2)nc2cc(O)ccc12)c1ccccc1 [TCMDC-140381, CC[C@H](NC(= O)c1c(CN2CCC(CC2)N2CCCCC2)c(nc2cc(O)ccc12)-c1ccccc1)c1ccccc1]",–,≤ 50%,–,reduction of P. falciparum parasitaemia by 50% (P. falciparum 3D7 [2]; at the concentrations tested (0.0019–2 µM)): could not reduce P. falciparum parasitaemia by 50%
–,"O=C1Nc2cccc3c2C1(CCCCN1CCC(c2cc4ccncc4[nH]2)CC1)CCC3 (stereo not drawn) [TCMDC-141151, O = C1Nc2cccc3CCCC1(CCCCN1CCC(CC1)c1cc4ccncc4[nH]1)c23]",–,≤ 50%,459 ± 33.8 nM,–

Compound,IC50 (P. falciparum 3D7 [2]; [6]),difference of IC50 between 3D7 and PfSR25− [1],"inhibition of parasite development, strain Dd2 (P. falciparum Dd2)",IC50 (P. falciparum 3D7 [2]; [7]),also measured
"CN1CCN(CCCCCNc2c3ccccc3nc3ccccc23)CC1.Cl [TCMDC-137541, Cl.CN1CCN(CCCCCNc2c3ccccc3nc3ccccc23)CC1]",165 ± 74.7 nM,–,≤ 50%,–,–

# Source: publication PMC11827156 (Malaria Journal, 2025)
